{"source": "ChEMBL document CHEMBL4392869", "about": "“Possible Biosynthetic Products and Metabolites of Kainic Acid from the Red Alga Digenea simplex and Their Biological Activity” (J Nat Prod, 2019)", "type_in_all_cases": "organism-based", "conditions_in_all_cases": "in vivo, icv_or_intrathecal", "key": {"[1]": {"assay": "Toxicity in ddY mouse assessed as death time at 1.1 nmol dosed via intracerebroventricular injection", "method_in_brief": "(§1)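 Male ddY mice (11−13 g, 3 weeks old), three per compound. Doses, quantified by LC-MS against a weighed standard, were given in 10 μL water, injected slowly over 5 s into the ventricle: 2 mm lateral to the skull midline, 3 mm rostral to the anterior ear-base line, 3 mm deep. Water served as vehicle control. Death time and behavioural symptoms were recorded.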"}, "[2]": {"assay": "Toxicity in ddY mouse assessed as induction of scratching at 1.1 nmol dosed via intracerebroventricular injection", "method_in_brief": "as §1"}, "[3]": {"assay": "Toxicity in ddY mouse assessed as induction of spasms at 1.1 nmol dosed via intracerebroventricular injection", "method_in_brief": "as §1"}, "[4]": {"assay": "Toxicity in ddY mouse assessed as induction of sudden jumping at 1.1 nmol dosed via intracerebroventricular injection", "method_in_brief": "as §1"}, "[5]": {"assay": "Toxicity in ddY mouse assessed as death time at 2.2 nmol dosed via intracerebroventricular injection", "method_in_brief": "as §1"}, "[6]": {"assay": "Toxicity in ddY mouse assessed as induction of adverse symptoms at 2.2 nmol dosed via intracerebroventricular injection", "method_in_brief": "as §1"}, "[7]": {"assay": "Toxicity in ddY mouse assessed as induction of scratching at 2.2 nmol dosed via intracerebroventricular injection", "method_in_brief": "as §1"}, "[8]": {"assay": "Toxicity in ddY mouse assessed as induction of spasms at 2.2 nmol dosed via intracerebroventricular injection", "method_in_brief": "as §1"}, "[9]": {"assay": "Toxicity in ddY mouse assessed as induction of sudden jumping at 2.2 nmol dosed via intracerebroventricular injection", "method_in_brief": "as §1"}, "[10]": {"assay": "Toxicity in ddY mouse assessed as death time at 4.4 nmol dosed via intracerebroventricular injection", "method_in_brief": "as §1"}, "[11]": {"assay": "Toxicity in ddY mouse assessed as induction of adverse symptoms at 4.4 nmol dosed via intracerebroventricular injection", "method_in_brief": "as §1"}}, "data": [{"smiles": "C=C(C)[C@H]1CN[C@H](C(=O)O)[C@H]1CC(=O)O", "note": "[KAINIC ACID]", "values": [{"measurement": "Time", "setting": "[1]", "value": "15 to 30", "unit": "min"}, {"measurement": "Activity", "setting": "[2]", "value": "Toxic"}, {"measurement": "Activity", "setting": "[3]", "value": "Toxic"}, {"measurement": "Activity", "setting": "[4]", "value": "Toxic"}]}, {"smiles": "C=C(C)[C@]1(O)CN[C@H](C(=O)O)[C@H]1CC(=O)O", "values": [{"measurement": "Activity", "setting": "[5]", "value": "Non-Toxic"}, {"measurement": "Activity", "setting": "[6]", "value": "Non-Toxic"}]}, {"smiles": "C=C(C)[C@@]1(O)CN[C@H](C(=O)O)[C@H]1CC(=O)O", "values": [{"measurement": "Activity", "setting": "[5]", "value": "Non-Toxic"}, {"measurement": "Activity", "setting": "[7]", "value": "Toxic"}, {"measurement": "Activity", "setting": "[8]", "value": "Toxic"}, {"measurement": "Activity", "setting": "[9]", "value": "Toxic"}]}, {"smiles": "CC(C)=CCN[C@@H](CCC(=O)O)C(=O)O", "values": [{"measurement": "Activity", "setting": "[10]", "value": "Non-Toxic"}, {"measurement": "Activity", "setting": "[11]", "value": "Non-Toxic"}]}, {"smiles": "CC(C)=CCN[C@H](C(=O)O)[C@H](O)CC(=O)O", "note": "(relative stereo)", "values": [{"measurement": "Activity", "setting": "[10]", "value": "Non-Toxic"}, {"measurement": "Activity", "setting": "[11]", "value": "Non-Toxic"}]}]}
